The test has as its target Wee1-like protein kinase (Homo sapiens) (UniProt P30291). Put plainly: Wee1 degradation inhibitors in HeLa reporter cells – cell-based, Wee1-luciferase fusion, luminescence, powder samples, late-stage follow-up (AID 463169). Conditions: luminescence stabilization, at 0.1 µM, hits give high values. The method, boiled down:
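Test system: HeLa cells transiently transfected with Wee1-luciferase fusion plasmid. Compound: one dose, 0.1 µM nominal. Read-out: average fold change in luminescence relative to DMSO-treated cells. Measured by: luciferase luminescence. Incubation: transfection 48 h before assay, compound exposure 20 h at 37 °C. Repeats: four replicates. Controls: DMSO vehicle-treated cells as reference.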

The structures appear in SMILES notation.

Sequence of Wee1-like protein kinase (Homo sapiens) (P30291 whole entry K328M, the tested form may be a part): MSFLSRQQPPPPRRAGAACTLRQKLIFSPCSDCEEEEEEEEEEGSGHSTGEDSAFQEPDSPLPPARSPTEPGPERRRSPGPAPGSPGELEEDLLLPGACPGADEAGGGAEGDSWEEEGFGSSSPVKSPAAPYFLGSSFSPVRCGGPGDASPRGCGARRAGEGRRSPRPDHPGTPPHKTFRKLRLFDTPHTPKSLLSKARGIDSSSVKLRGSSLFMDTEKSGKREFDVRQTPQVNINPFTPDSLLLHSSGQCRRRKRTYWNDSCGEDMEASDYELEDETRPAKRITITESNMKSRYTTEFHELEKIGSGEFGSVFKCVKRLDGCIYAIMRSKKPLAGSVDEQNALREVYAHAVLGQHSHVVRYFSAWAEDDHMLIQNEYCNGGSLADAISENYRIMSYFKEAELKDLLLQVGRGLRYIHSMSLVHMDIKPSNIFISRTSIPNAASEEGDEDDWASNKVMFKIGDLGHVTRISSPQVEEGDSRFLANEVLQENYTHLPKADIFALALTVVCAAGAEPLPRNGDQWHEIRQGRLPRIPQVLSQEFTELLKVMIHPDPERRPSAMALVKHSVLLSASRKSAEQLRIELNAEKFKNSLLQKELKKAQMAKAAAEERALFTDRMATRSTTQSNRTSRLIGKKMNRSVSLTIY

Regarding `O=[N+]([O-])c1cccc2[nH]c(CNc3nc(N4CCOCC4)nc4c3ncn4-c3ccsc3)nc12`, the fold change is 23.3.
On to `c1ccc2[nH]c(CNc3nc(N4CCOCC4)nc4c3ncn4-c3ccsc3)nc2c1`, for which the fold change was 12.9.

These data come from PubChem BioAssay AID463169 (The Scripps Research Institute Molecular Screening Center, 2010).
